ChEMBL document CHEMBL1123812, “Pyrroloisoquinoline antidepressants. 2. In-depth exploration of structure-activity relationships” (J Med Chem, 1987)
The source made the active and inactive calls.

How the values were obtained:
[1] = species on record: Mus musculus; experiment: Antagonism of tetrabenazine (TBZ)-induced depression measured in mice by motor activity; assay type: functional; conditions: Mus musculus; read-out: ED50
Procedure, shortened: (§1)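 Nonfasted male Swiss Webster mice, 18–24 g, ten per dose level and in saline controls. Test compound given ip 30 min before tetrabenazine 32 mg/kg ip; dose expressed as free base. Motor activity and ptosis scored. Control response ≤90% corrected by Abbott's formula.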

[2] = molecular target: Sodium-dependent serotonin transporter (Rattus norvegicus) (UniProt P31652); experiment: Inhibition of tritiated serotonin(5-HT) uptake at 0.1 uM concentration; assay type: functional
Chain of Sodium-dependent serotonin transporter (Rattus norvegicus) (P31652 whole entry): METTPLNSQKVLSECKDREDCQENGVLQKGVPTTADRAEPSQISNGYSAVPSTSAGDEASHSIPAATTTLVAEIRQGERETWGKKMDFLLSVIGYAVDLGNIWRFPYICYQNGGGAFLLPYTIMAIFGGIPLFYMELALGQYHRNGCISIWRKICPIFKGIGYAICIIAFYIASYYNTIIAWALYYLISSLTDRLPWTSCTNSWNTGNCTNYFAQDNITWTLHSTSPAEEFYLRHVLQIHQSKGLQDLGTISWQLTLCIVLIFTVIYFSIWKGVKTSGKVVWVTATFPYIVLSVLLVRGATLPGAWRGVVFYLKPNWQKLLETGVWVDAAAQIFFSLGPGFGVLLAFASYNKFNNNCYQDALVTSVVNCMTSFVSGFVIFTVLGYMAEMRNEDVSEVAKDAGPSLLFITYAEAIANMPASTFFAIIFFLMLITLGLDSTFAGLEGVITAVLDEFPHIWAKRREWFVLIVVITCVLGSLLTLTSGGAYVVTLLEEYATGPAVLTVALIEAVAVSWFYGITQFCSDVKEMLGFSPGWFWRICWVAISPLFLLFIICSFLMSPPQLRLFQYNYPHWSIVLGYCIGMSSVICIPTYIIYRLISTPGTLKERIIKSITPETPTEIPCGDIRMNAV
Procedure, shortened: (§2)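 Male Wistar rat brain synaptosomes (P2 fraction): hypothalamus for NE, striatum for DA, cerebral cortex for 5-HT. Buffer is Tris- or HEPES-buffered salt medium with glucose, ascorbate and nialamide, pH 7.4 at 37 °C. Preincubated 10 min at 37 °C with compound. Uptake started with [3H]NE 100–300 nM, [3H]DA 50–300 nM or [3H]5-HT 100–200 nM, incubated 3 min (DA) or 6–10 min (NE, 5-HT). Blanks held on ice. Filtered, counted by scintillation.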

[3] = species on record: Mus musculus; experiment: Antagonism of tetrabenazine (TBZ)-induced depression in mice measured for ptosis; assay type: functional; conditions: Mus musculus; read-out: ED50; procedure, shortened: as §1
[4] = molecular target: Sodium-dependent dopamine transporter (Rattus norvegicus) (UniProt P23977); experiment: Inhibition of tritiated dopamine (DA) uptake at 0.1 uM concentration; assay type: functional; procedure, shortened: as §2
Chain of Sodium-dependent dopamine transporter (Rattus norvegicus) (P23977 whole entry): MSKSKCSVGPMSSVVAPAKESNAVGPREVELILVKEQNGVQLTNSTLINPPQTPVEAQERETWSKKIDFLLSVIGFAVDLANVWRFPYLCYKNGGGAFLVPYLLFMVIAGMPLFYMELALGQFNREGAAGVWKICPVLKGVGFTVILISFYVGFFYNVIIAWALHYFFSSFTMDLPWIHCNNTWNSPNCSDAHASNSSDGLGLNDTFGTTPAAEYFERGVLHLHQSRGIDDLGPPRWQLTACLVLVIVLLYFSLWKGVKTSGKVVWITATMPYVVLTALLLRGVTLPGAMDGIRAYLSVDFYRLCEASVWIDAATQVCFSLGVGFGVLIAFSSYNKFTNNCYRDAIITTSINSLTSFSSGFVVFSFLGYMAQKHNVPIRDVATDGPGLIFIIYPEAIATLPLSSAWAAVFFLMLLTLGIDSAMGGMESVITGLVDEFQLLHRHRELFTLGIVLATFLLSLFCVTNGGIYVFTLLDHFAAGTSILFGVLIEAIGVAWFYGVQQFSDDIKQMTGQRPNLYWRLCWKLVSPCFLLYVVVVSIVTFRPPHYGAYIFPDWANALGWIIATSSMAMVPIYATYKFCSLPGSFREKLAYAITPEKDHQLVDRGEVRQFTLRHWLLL

[5] = species on record: Rattus norvegicus; experiment: Ability to inhibit the uptake of tritiated norepinephrine (NE) at 0.1 uM concentration; assay type: functional; procedure, shortened: as §2
[6] = molecular target: Norepinephrine transporter (Rattus norvegicus, UniProt Q9WTR4); experiment: Inhibition of uptake of tritiated norepinephrine (NE) in rat synaptosomes; assay type: subcellular, Brain
Chain of Norepinephrine transporter (Q9WTR4 whole entry): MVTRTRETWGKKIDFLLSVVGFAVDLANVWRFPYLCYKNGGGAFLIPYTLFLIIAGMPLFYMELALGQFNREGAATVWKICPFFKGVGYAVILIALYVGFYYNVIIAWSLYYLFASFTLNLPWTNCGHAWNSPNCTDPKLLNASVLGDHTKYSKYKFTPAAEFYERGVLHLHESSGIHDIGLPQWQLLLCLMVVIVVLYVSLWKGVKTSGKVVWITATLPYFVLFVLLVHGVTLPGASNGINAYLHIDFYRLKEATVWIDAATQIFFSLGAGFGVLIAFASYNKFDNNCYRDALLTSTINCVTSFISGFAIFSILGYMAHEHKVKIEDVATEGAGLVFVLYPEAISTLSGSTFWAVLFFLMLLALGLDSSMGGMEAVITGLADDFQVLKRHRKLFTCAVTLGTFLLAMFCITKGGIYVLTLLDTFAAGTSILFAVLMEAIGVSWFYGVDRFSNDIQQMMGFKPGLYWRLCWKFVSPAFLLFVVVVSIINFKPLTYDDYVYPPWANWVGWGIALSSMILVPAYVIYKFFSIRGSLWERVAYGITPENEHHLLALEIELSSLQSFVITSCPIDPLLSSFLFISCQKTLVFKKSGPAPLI

[7] = molecular target: Adrenergic receptor alpha-1 (Rattus norvegicus) (UniProt P15823+P23944+P43140); experiment: Binding affinity towards alpha-1 adrenergic receptor at 1.0 uM concentration; assay type: protein assay
Procedure, shortened: (§3)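 Rat brain crude synaptic membranes in 20 mM NaHEPES pH 7.5. Ligands: α1 cortex […] 0.4 nM, nonspecific with (-)-NE 100 μM, 30 min at 25 °C. […] D2 striatum [3H]spiperone 0.05 nM with (+)-butaclamol 1 μM, 45 min at 37 °C. S1 cortex [3H]5-HT 1 nM plus glutathione and MgCl2, with 5-HT 10 μM, 20 min at 37 °C. […] Samples filtered on GF/B and counted.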

[8] = molecular target: D(2) dopamine receptor (Rattus norvegicus) (UniProt P61169); experiment: Binding affinity towards dopamine receptor D2 at 1.0 uM concentration; procedure, shortened: as §3
Chain of D(2) dopamine receptor (Rattus norvegicus) (P61169 whole entry): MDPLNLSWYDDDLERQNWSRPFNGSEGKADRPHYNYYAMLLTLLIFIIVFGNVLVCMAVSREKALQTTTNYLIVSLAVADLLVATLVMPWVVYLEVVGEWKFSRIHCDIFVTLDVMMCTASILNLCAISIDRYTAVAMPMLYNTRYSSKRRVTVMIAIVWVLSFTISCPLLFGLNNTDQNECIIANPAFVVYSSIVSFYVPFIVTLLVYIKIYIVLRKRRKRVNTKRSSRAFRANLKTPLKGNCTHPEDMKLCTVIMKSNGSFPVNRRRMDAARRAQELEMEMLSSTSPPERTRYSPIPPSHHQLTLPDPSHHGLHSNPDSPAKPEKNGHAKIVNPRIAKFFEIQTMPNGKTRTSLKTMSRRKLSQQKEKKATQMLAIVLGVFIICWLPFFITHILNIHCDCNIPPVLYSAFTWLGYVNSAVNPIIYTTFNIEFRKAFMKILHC

[9] = molecular target: Serotonin 1 (5-HT1) receptor (Rattus norvegicus) (UniProt P28564+P30940+P19327+P28565); experiment: Binding affinity towards serotonin S1 receptor at 1.0 uM; assay type: protein assay; procedure, shortened: as §3
[10] = species on record: Mus musculus; experiment: Gross behavioral effects ascertained in mice; W indicates weak stimulant or depressant activity of little significance.; assay type: functional, organism-based
Procedure, shortened: (§4)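 Male Swiss Webster mice, 18–24 g, three per dose, given ip doses of 1, 3, 10, 30, 100 and 300 mg/kg. Observed for gross behavior and held for 4 days. Scored as weak (W), stimulant (S), depressant (D) or convulsant (C).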

[11] = molecular target: Sodium-dependent dopamine transporter (Rattus norvegicus, UniProt P23977); experiment: Inhibition of the uptake of tritiated dopamine (DA) in rat synaptosomes; assay type: subcellular, Brain
Chain of Sodium-dependent dopamine transporter (P23977 whole entry): as the sequence (P23977 whole entry) above

[12] = molecular target: Adrenergic receptor alpha-2 (Rattus norvegicus) (UniProt P22086+P19328+P22909); experiment: Binding affinity towards alpha-2 adrenergic receptor at 1.0 uM concentration; assay type: protein assay
[13] = tested on: Mus musculus; experiment: Ability to antagonise intraperitoneal dose; inactive (<10% antagonism) at 30 mg/kg is represented as I-30.; assay type: functional, organism-based; parameters: dose 30 mg/kg; procedure, shortened: as §1
[14] = molecular target: Sodium-dependent serotonin transporter (Rattus norvegicus) (UniProt P31652); experiment: Ability to inhibit the uptake of [3H]- serotonin(5-HT) 0.1 uM concentration at rat brain synaptosomes; assay type: functional, subcellular; procedure, shortened: as §2
[15] = molecular target: Norepinephrine transporter (Rattus norvegicus) (UniProt Q9WTR4); experiment: Ability to inhibit the uptake of [3H]norepinephrine (NE) 0.1 uM concentration at rat brain synaptosomes; assay type: functional, subcellular; procedure, shortened: as §2
Chain of Norepinephrine transporter (Rattus norvegicus) (Q9WTR4 as listed by the source): as the sequence (Q9WTR4 whole entry) above

[16] = molecular target: Serotonin 2 (5-HT2) receptor (Rattus norvegicus, UniProt P30994+P08909+P14842); experiment: Binding affinity towards 5-hydroxytryptamine 2 receptor; assay type: protein assay
[17] = molecular target: Sodium-dependent dopamine transporter (Rattus norvegicus) (UniProt P23977); experiment: Ability to inhibit the uptake of [3H]dopamine (DA) 0.1 uM concentration at rat brain synaptosomes; assay type: functional, subcellular; procedure, shortened: as §2
[18] = molecular target: T1, Adrenergic receptor alpha-1 (Rattus norvegicus, UniProt P15823+P23944+P43140); experiment: Binding affinity towards alpha-1 adrenergic receptor; assay type: protein assay
T1 sequence (P15823 whole entry): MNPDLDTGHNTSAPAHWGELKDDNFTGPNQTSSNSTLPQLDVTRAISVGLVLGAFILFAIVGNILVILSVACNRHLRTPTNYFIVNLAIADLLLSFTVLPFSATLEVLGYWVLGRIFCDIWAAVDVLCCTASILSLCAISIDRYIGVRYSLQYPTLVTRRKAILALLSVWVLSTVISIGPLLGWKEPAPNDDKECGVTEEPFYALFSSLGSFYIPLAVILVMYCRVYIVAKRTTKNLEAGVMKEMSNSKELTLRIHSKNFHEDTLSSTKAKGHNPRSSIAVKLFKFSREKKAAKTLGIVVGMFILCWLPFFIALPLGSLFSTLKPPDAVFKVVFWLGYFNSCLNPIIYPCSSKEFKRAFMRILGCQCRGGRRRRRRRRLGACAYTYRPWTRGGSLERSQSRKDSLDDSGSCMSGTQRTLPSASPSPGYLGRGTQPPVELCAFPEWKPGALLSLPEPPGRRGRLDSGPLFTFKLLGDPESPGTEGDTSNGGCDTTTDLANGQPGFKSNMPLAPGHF
T1 sequence (P23944 whole entry): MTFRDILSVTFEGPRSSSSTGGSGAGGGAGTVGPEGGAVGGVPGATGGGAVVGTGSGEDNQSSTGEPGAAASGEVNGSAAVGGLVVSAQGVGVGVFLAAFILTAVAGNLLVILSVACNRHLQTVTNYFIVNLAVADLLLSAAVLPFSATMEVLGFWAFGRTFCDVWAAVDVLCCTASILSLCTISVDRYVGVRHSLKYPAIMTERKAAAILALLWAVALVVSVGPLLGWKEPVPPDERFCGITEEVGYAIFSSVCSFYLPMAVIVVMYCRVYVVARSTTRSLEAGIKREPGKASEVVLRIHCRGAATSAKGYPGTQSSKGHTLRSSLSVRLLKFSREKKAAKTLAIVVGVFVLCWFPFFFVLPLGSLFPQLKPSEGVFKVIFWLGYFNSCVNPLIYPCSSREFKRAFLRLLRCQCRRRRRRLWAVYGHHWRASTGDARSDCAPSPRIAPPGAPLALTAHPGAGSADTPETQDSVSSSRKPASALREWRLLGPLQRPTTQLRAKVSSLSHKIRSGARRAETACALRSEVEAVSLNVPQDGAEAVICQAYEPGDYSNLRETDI
T1 sequence (P43140 whole entry): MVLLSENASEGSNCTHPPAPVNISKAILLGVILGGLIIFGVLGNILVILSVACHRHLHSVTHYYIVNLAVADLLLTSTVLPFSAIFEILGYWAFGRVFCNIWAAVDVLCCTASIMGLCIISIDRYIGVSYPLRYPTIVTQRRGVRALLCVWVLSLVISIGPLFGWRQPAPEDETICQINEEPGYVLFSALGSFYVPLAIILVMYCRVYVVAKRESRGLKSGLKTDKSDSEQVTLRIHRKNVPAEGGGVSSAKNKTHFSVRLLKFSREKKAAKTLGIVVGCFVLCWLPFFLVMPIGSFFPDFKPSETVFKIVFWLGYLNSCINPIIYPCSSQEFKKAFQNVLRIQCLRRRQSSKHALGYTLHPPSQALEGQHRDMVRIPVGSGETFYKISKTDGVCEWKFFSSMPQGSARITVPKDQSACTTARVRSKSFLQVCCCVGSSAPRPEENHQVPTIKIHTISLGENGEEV

[19] = tested on: Mus musculus; experiment: Ability to antagonise intraperitoneal dose; inactive (<10% antagonism) at 30 mgjkg is represented as I-30.; assay type: functional, organism-based; procedure, shortened: as §1
[20] = species on record: Mus musculus; experiment: Gross behavioral effects ascertained in mice; S indicates significant stimulant properties.; assay type: functional, organism-based; procedure, shortened: as §4

Compound	ED50 [1] [mg/kg]	ED50 [3] [mg/kg]	inhibition [4] [%]	Inhibition [5] [%]	inhibition [8] [%]	inhibition [9] [%]	behavior [10]	Ki [16] [nM]	also measured
Br.Clc1cccc2c1[C@H](c1ccccc1)CN1CCC[C@@H]21	> 3	> 3	6	3	–	–	–	–	inhibition [2]: 0%
Clc1ccc([C@@H]2CN3CCC[C@@H]3c3cc(Cl)ccc32)cc1	37.4	~4	–	–	55	11	Partial stimulant	–	Ki [6]: 3.2 nM; inhibition [7]: 20%; Ki [11]: 3.2 nM; inhibition [12]: 10%
Fc1ccc([C@@H]2CN3CCC[C@H]3c3ccccc32)cc1	> 60	> 10	43	61	–	–	Weak	–	inhibition [2]: 3%
COc1ccc([C@@H]2CN3CCC[C@H]3c3ccccc32)cc1OC	–	29.4	11	9	–	–	Weak	–	inhibition [2]: 27%; ED50 [13]: inactive
Br.Nc1ccc([C@@H]2CN3CCC[C@H]3c3ccccc32)cc1	1	0.2	–	–	16	36	–	29	inhibition [14]: 17%; inhibition [7]: 69%; inhibition [15]: 89%; inhibition [17]: 77%
CN1CCc2cc(Cl)c(O)cc2[C@@H](c2ccccc2)C1 [SCH-23390]	–	–	–	–	53	75	–	13	inhibition [7]: 65%
FC(F)(F)c1cccc([C@@H]2CN3CCC[C@H]3c3ccccc32)c1	–	–	–	–	–	–	Partial stimulant	29	Ki [18]: 86 nM; inhibition [14]: 9%; inhibition [15]: 23%; inhibition [17]: 8%; ED50 [19]: inactive
Br.Clc1cccc([C@@H]2CN3CCC[C@@H]3c3ccccc32)c1	~0.1	< 1	–	–	–	–	–	49	Ki [6]: 0.45 nM; behavior [20]: Stimulant; Ki [11]: 2.5 nM
c1ccc([C@@H]2CN3CCC[C@@H]3c3ccccc32)cc1	–	–	–	–	–	–	Partial stimulant	–	inhibition [14]: 16%; inhibition [15]: 4%; inhibition [17]: 6%; ED50 [19]: inactive; ED50 [13]: inactive
Br.Oc1ccc([C@@H]2CN3CCC[C@H]3c3ccccc32)cc1	–	2	26	78	59	–	Partial stimulant	–	ED50 [13]: inactive
CSc1ccc([C@@H]2CN3CCC[C@@H]3c3ccccc32)cc1 (stereo in doubt; (+)-48b)	–	–	–	–	–	31	–	–	–
